According to ChEMBL document CHEMBL5226344, “A Chemical Strategy for Intracellular Arming of an Endogenous Broad-Spectrum Antiviral Nucleotide” (J Med Chem, 2021):
Active and inactive are the calls of the source. The rule behind the calls is not given here.

Assays:
[1] = test system: Zika virus; test: (§1) Antiviral activity against Zika virus PRABC59 infected in human Huh-7 cells assessed as log reduction in plaque forming units at 0.1 mM cells were pretreated with compound for 24 hrs followed by drug removal and subsequent viral infection for 1 hr and later incubated with compound and measured at 4 days post-infection; type: functional; conditions: time 5 day
Method in brief: (§2)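 Cells in 24-well plates (2% FBS medium) pretreated 24 h with compound in medium (0, 0.1, 1 mM), medium removed, infected at MOI 0.1 for 1 h, washed three times, overlaid with drug-containing medium; 37°C, 5% CO2 for 3 days (WNV, 2003 crow isolate) or 4 days (ZIKV PRABC59); supernatant titered by plaque assay; triplicates; one-way ANOVA with Dunnett's test.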

[2] = test system: West Nile virus; test: as §1, with “against West Nile” for “against Zika”, “virus” for “virus PRABC59”, “at 1” for “at 0.1”, “at 3” for “at 4”; type: functional; conditions: time 4 day; method in brief: as §2
[3] = test system: West Nile virus; test: as §1, with “against West Nile” for “against Zika”, “virus” for “virus PRABC59”, “human Huh7.5” for “human Huh-7”, “at 1” for “at 0.1”, “at 3” for “at 4”; type: functional; conditions: time 4 day; method in brief: as §2
[4] = Cytotoxicity against African green monkey Vero cells assessed as cell viability at 1 mM incubated for 5 days by Alamar Blue assay; type: toxicity, cell-based; conditions: chlorocebus sabaeus, time 5 day, read-out: Activity
Method in brief: (§3)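 HUH7 (2,000 cells/well) or Vero (1,500 cells/well) seeded in 10% FBS medium, 24 h; serially diluted compound added (final DMSO 0.5%); incubated 2 or 5 days; Alamar blue added 2 h before read; fluorescence minus no-cell background, normalized to DMSO control; technical triplicates, at least three biological replicates.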

[5] = Drug metabolism in human Huh-7 cells transfected with HINT1 assessed as intracellular concentration of ddhCTP at 100 uM incubated for 24 hrs by mass spectrometry; type: ADME, cell-based; conditions: huh-7, 24 h
[6] = Apparent permeability across apical to basolateral side in human Caco-2 cells at 2 to 10 uM incubated for 2 hrs […]; type: ADME, cell-based; conditions: dose 2-10 µM
Method in brief: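 Caco-2 monolayers grown 21-28 days; compound at 2 or 10 μM in HBSS/10 mM HEPES pH 7.4 (DMSO <1%); 2 h at 37°C, 5% CO2; donor and receiver quantified by LC-MS against internal standard; monolayer integrity by Lucifer Yellow; Papp from receiver accumulation rate, volume, area 0.0804 cm2 and initial donor concentration.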

[7] = Cytotoxicity against human Huh-7 cells assessed as cell viability at 1 mM incubated for 5 days by Alamar Blue assay; type: toxicity, cell-based; conditions: time 5 day, read-out: Activity; method in brief: as §3
[8] = test system: Zika virus; test: as §1, with “Huh7.5” for “Huh-7”; type: functional; set-up: dose or concentration left out as unconfirmed; conditions: time 5 day
[9] = Stability of the compound in simulated gastric fluid assessed as parent compound remaining at 200 uM measured after 6 hrs by LC-MS/MS analysis; type: physicochemical; conditions: read-out: Stability
[10] = Drug metabolism in human Huh-7 cells expressing HINT1 assessed as ddhCTP level at 100 uM incubated for 24 hrs measured per 5 million cells by mass spectrometry (Rvb <0.01 nmol); conditions: huh-7, 24 h
[11] = test system: Huh-7; test: Cytotoxicity against human Huh-7 cells assessed as reduction in cell viability at 0.1 to 1 mM incubated for 2 days by Alamar Blue assay; type: toxicity, cell-based; conditions: huh-7, 48 h, 1000 µM, dose 0.1-1 mM, time 2 day; method in brief: as §3
[12] = test system: Zika virus; test: as §1, with “African green monkey Vero” for “human Huh-7”, “as” for “as log”, “virus-induced cytopathic effect” for “plaque forming units”, “0.1 to 1” for “0.1”; type: functional, organism-based; conditions: dose 0.1-1 mM, time 5.0 day
[13] = test system: West Nile virus; test: (§4) Antiviral activity against West Nile virus infected in African green monkey Vero cells assessed as reduction in virus-induced cytopathic effect at 0.1 to 1 mM cells were pretreated with compound for 24 hrs followed by drug removal and subsequent viral infection for 1 hr and later incubated with compound and measured at 3 days post-infection; type: functional, organism-based; conditions: dose 0.1-1 mM, time 3.0 day
[14] = test system: Vero; test: Cytotoxicity against African green monkey Vero cells assessed as reduction in cell viability at 0.1 to 1 mM incubated for 2 days by Alamar Blue assay; type: toxicity, cell-based; conditions: chlorocebus sabaeus, 48 h, 1000 µM, dose 0.1-1 mM, time 2 day; method in brief: as §3
[15] = Metabolic stability of the compound in human plasma assessed as parent compound remaining at 2 uM measured upto 2 hrs by LC-MS analysis; type: ADME, cell-free
Method in brief: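 Pooled human plasma (3 male, 3 female), pH 7.4, spiked to 2 μM final; 37°C; sampled at 0, 10, 30, 60, 120 min; quenched with MeCN:MeOH containing tolbutamide and labetalol; LC-MS peak-area ratio versus internal standards, percent remaining relative to t0; propantheline as positive control.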

[16] = test system: Zika virus; test: (§5) Competitive inhibition of Zika virus RNA-dependent RNA polymerase assessed as chain termination by measuring inhibition of full length RNA production in presence of 10 uM CTP by primer extension assay based PAGE analysis
Method in brief: (§6)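 Purified ZIKV NS5 RdRp (1 μM), E. coli-expressed ubiquitin fusion with C-terminal His tag. Assembled 30 min at 30 °C with pGGC RNA primer, 20-nt RNA template, ATP, GTP and [α-32P]-ATP in HEPES pH 7.5 buffer with Mg2+. Started with UTP, 10 μM CTP and ddhCTP 0–5000 μM, 5 min, EDTA quench. Full-length RNA scored by denaturing 23% PAGE. IC50 from curve fits, 3 independent repeats.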

[17] = as §5; method in brief: as §6
[18] = test system: West Nile virus; test: as §4, with “human Huh7.5” for “African green monkey Vero”; type: functional, organism-based; conditions: dose 0.1-1 mM, time 3.0 day
Method in brief: (§7)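 Cells grown in DMEM with 2% FBS, pretreated 24 h before confluency with media containing 0, 0.1 or 1 mM compound (diluted from DMSO stocks). Media removed, WNV (2003 crow isolate) added at MOI 0.1 for 1 h, then washed 3x with HBSS. Drug-containing overlay applied, 37°C, 5% CO2, 3 days. Media harvested, titre by plaque titration, triplicate. One-way ANOVA with Dunnett's test.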

[19] = test system: West Nile virus; test: as §4, with “human Huh-7” for “African green monkey Vero”; type: functional, organism-based; conditions: dose 0.1-1 mM, time 3.0 day; method in brief: as §7

Row | Structure (SMILES) | Activity [1] | Activity [2] | Activity [3] | viability at 120 h, 1000 µM [4] | Drug metabolism [5] | Papp A→B at 2 h, up to 10 µM [6] | viability at 120 h, 1000 µM [7] | Activity [8] | remaining at 6 h, 200 µM [9] | Drug metabolism [10] | Activity [11] | Activity [12] | Activity [13] | Activity [14] | Stability [15] | inhibition [16] | IC50 [17] | Activity [18] | Activity [19]
1 | CC(C)OC(=O)[C@H](C)N[P@@](=O)(OCC1=C[C@@H](O)[C@H](n2ccc(N)nc2=O)O1)Oc1ccccc1 | >1 log10PFU/ml | >4 log10PFU/ml | >4 log10PFU/ml | > 60% | > 1 mM | 0.03 ×10⁻⁶ cm/s | > 60% | >1 log10PFU/ml | 76% | 3.8 nmol | Non-Toxic | inactive | inactive | Non-Toxic | > 87% |  |  |  | 
2 | Nc1ccn([C@@H]2OC(COP(=O)(O)OP(=O)(O)OP(=O)(O)O)=C[C@H]2O)c(=O)n1 |  |  |  |  |  |  |  |  |  |  |  |  |  |  |  | Dose-Dependent Effect | 320 µM |  | 
3 | Nc1ccn([C@@H]2OC(CO)=C[C@H]2O)c(=O)n1 |  |  |  |  |  |  |  |  |  | 0.13 nmol | Non-Toxic |  | inactive | Non-Toxic |  |  |  | inactive | inactive
